Measured values reported in ChEMBL document CHEMBL1127613, “Synthesis and pharmacological properties of 11-hydroxy-3-(1',1'-dimethylheptyl)hexahydrocannabinol: a high-affinity cannabinoid agonist” (1994).

Legend:
Format in all cases: functional
Mus musculus [1] = assay: Compound was evaluated for reduction of rectal temperature at 60 min in mouse when administered intravenously; conditions: iv, 1 h
Outline: (§1)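 Mice given the analog by intravenous injection, then run through a tetrad. Spontaneous activity is scored at 5–15 min, tail-flick at 20 min, rectal temperature at 60 min and ring immobility at 90 min after injection. ED50 comes from log dose–response linear regression over n = 4–7 active doses, with standard error estimated by ALLFIT.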

Mus musculus [2] = assay: Compound was evaluated for inhibition of spontaneous activity at 5-15 min in mouse when administered intravenously; conditions: iv; outline: as §1
Mus musculus [3] = assay: Compound was evaluated for inhibition of tail-flick response at 20 min in mouse when administered intravenously; conditions: iv; outline: as §1
Mus musculus [4] = assay: Compound was evaluated for production of ring immobility at 90 min in mouse when administered intravenously; conditions: iv, 1.5 h; outline: as §1

## CCCCCc1cc(O)c2c(c1)OC(C)(C)C1CCC(C)=C[C@@H]21 (single isomer, unassigned) [DRONABINOL]
Mus musculus [1]
  ED50: 1.42 mg/kg
Mus musculus [2]
  ED50: 1.01 mg/kg
Mus musculus [3]
  ED50: 1.42 mg/kg
Mus musculus [4]
  ED50: 1.51 mg/kg

## CCCCCCC(C)(C)c1cc(O)c2c(c1)OC(C)(C)[C@H]1CC[C@H](CO)C[C@H]21
Mus musculus [1]
  ED50: 6.9 mg/kg
Mus musculus [2]
  ED50: 0.77 mg/kg
Mus musculus [3]
  ED50: 0.58 mg/kg
Mus musculus [4]
  ED50: 2.5 mg/kg

## CCCCCCC(C)(C)c1cc(O)c2c(c1)OC(C)(C)[C@@H]1CC[C@@H](CO)C[C@@H]21
Mus musculus [1]
  ED50: 0.037 mg/kg
Mus musculus [2]
  ED50: 0.0054 mg/kg
Mus musculus [3]
  ED50: 0.0018 mg/kg
Mus musculus [4]
  ED50: 0.027 mg/kg
